Measured values published in ChEMBL document CHEMBL4732206, “Novel diaryl-2H-azirines: Antitumor hybrids for dual-targeting tubulin and DNA” (Eur J Med Chem, 2021).
Activity calls are given as the source filed them. The rule behind the calls is not given here.

Columns and labels:
[1] = tested on: A2780; experiment: Antiproliferative activity against human A2780 cells assessed as reduction in cell viability incubated for 48 hrs by MTT assay; assay type: functional, cell-based; details: A2780, 48 h
Outline: (§1)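 Cells were grown in DMEM with 10% FBS and penicillin/streptomycin at 37 °C and 5% CO2. They were seeded for 24 h, then treated with graded concentrations for 48 h. MTT (5 mg/mL) was added for a further 4 h at 37 °C. Formazan was dissolved in DMSO and absorbance read at 570 nm. IC50 was taken from the concentration-response curve.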

[2] = tested on: HeLa; experiment: Antiproliferative activity against human HeLa cells assessed as reduction in cell viability incubated for 48 hrs by MTT assay; assay type: functional, cell-based; outline: as §1
[3] = tested on: A549; experiment: Antiproliferative activity against human A549 cells assessed as reduction in cell viability incubated for 48 hrs by MTT assay; assay type: functional, cell-based; details: A549, 48 h; outline: as §1
[4] = Inhibition of pig brain tubulin polymerization by spectrophotometry; set-up: species or system Sus scrofa
[5] = biological target: Tubulin (Homo sapiens) (UniProt P68371+Q9H4B7+P0DPH7+P68366+Q13509+Q71U36+P04350+Q3ZCM7+P07437+P68363+Q9BQE3+Q6PEY2+Q13885+Q9BVA1+Q9BUF5); experiment: Inhibition of tubulin polymerization in human HeLa cells assessed as disorganisation of microtubule at 100 to 200 nM incubated for overnight by DAPI staining based immunofluorescence assay; assay type: cell-based; details: dose 100-200 nM
Outline: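 HeLa cells were exposed overnight to a range of compound concentrations, with DMSO as the negative control. Cells were fixed in methanol, permeabilised with 0.1% Triton X-100 and blocked in 3% BSA for 1 h. They were probed with anti-α-tubulin monoclonal antibody overnight at 4 °C, then an Alexa 488 secondary antibody. Nuclei were stained with DAPI for 10 min at room temperature, and cells were imaged by confocal fluorescence microscopy.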

[6] = tested on: Jurkat; experiment: Induction of DNA damage in human Jurkat cells assessed as upregulation of GADD45alpha protein expression incubated for 48 hrs by Western blot analysis; assay type: functional, cell-based; details: dose 2-8 µM
[7] = tested on: HeLa; experiment: Induction of apoptosis in human HeLa cells assessed as early apoptotic cells at 1 uM incubated for 48 hrs by annexin-V-FITC and PI staining based flow cytometry analysis (reference value: 2.25 %); assay type: functional
[8] = tested on: HeLa; experiment: Induction of apoptosis in human HeLa cells assessed as necrotic cells at 1 uM incubated for 48 hrs by annexin-V-FITC and PI staining based flow cytometry analysis (reference value: 0.18 %); assay type: functional
[9] = tested on: HeLa; experiment: Induction of apoptosis in human HeLa cells assessed as late apoptotic cells at 2 uM incubated for 48 hrs by annexin-V-FITC and PI staining based flow cytometry analysis (reference value: 0.23 %); assay type: functional
[10] = tested on: HeLa; experiment: Induction of apoptosis in human HeLa cells assessed as viable cells at 4 uM incubated for 48 hrs by annexin-V-FITC and PI staining based flow cytometry analysis (reference value: 97.34 %); assay type: functional; details: read-out: Activity
[11] = tested on: HeLa; experiment: Induction of apoptosis in human HeLa cells assessed as late apoptotic cells at 4 uM incubated for 48 hrs by annexin-V-FITC and PI staining based flow cytometry analysis (reference value: 0.23 %); assay type: functional
[12] = tested on: HeLa; experiment: Induction of apoptosis in human HeLa cells assessed as necrotic cells at 4 uM incubated for 48 hrs by annexin-V-FITC and PI staining based flow cytometry analysis (reference value: 0.18 %); assay type: functional
[13] = tested on: HeLa; experiment: Induction of apoptosis in human HeLa cells assessed as viable cells at 8 uM incubated for 48 hrs by annexin-V-FITC and PI staining based flow cytometry analysis (reference value: 97.34 %); assay type: functional; details: read-out: Activity
[14] = tested on: HeLa; experiment: Induction of apoptosis in human HeLa cells assessed as early apoptotic cells at 8 uM incubated for 48 hrs by annexin-V-FITC and PI staining based flow cytometry analysis (reference value: 2.25 %); assay type: functional
[15] = tested on: HeLa; experiment: Induction of apoptosis in human HeLa cells assessed as late apoptotic cells at 8 uM incubated for 48 hrs by annexin-V-FITC and PI staining based flow cytometry analysis (reference value: 0.23 %); assay type: functional
[16] = tested on: HeLa; experiment: Induction of apoptosis in human HeLa cells assessed as necrotic cells at 8 uM incubated for 48 hrs by annexin-V-FITC and PI staining based flow cytometry analysis (reference value: 0.18 %); assay type: functional
[17] = tested on: HeLa; experiment: Induction of apoptosis in human HeLa cells assessed as upregulation of p53 protein expression by Western blot analysis; assay type: functional, cell-based; details: dose 2-8 µM
Outline: (§2)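 HeLa cells were treated with graded concentrations or DMSO, washed in PBS and lysed. Protein was measured by BCA, separated by SDS-PAGE and transferred to PVDF. Membranes were blocked in 5% BSA/TBST, incubated with primary antibodies overnight at 4 °C, then with HRP secondary antibodies. Bands were detected by chemiluminescence.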

[18] = tested on: HeLa; experiment: Induction of cell cycle arrest in human HeLa cells assessed as upregulation of p-histone-H3 protein expression at 0.8 to 3.2 uM by Western blot analysis; assay type: functional, cell-based; details: dose 0.8-3.2 µM; outline: as §2
[19] = tested on: HeLa; experiment: Induction of cell cycle arrest in human HeLa cells assessed as upregulation of BubR1 protein expression at 0.8 to 3.2 uM by Western blot analysis; assay type: functional, cell-based; details: dose 0.8-3.2 µM; outline: as §2
[20] = tested on: HeLa; experiment: Inhibition of colony formation in human HeLa cells incubated for 48 hrs followed by replacement with fresh medium and further incubation for 7 to 10 days by gentian violet staining based assay; assay type: functional, cell-based; details: dose 0.5-8 µM
Outline: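 HeLa cells in six-well plates were grown for 24 h at 37 °C, then treated with graded concentrations or DMSO for 48 h. Medium was replaced with fresh medium for a further 7–10 days. Colonies were stained with gentian violet for 30 min, washed with PBS and counted relative to control.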

[21] = tested on: A2780; experiment: Antitumor activity against human A2780 cells xenografted in Balb/c mouse assessed as tumor growth inhibition administered every two days by caliper analysis; assay type: functional; details: dose 25-50 mg/kg
Outline: (§3)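 Nude mice carried A2780 cells implanted in PBS in the right flank. When tumors reached 100 mm³, mice were randomized into four groups (n = 10): vehicle, 25 or 50 mg/kg test compound, and PTX 10 mg/kg. Dosing was every two days; vehicle was 10% castor oil and 10% DMSO in PBS. Volume (π/6 × length × width²) and body weight were measured by caliper and scale at each dose. Tumors were excised and weighed at the end.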

[22] = tested on: A2780; experiment: Antitumor activity against human A2780 cells xenografted in Balb/c mouse assessed as reduction in tumor weight at 25 to 50 mg/kg administered every two days; assay type: functional, organism-based; details: dose 25-50 mg/kg; outline: as §3
[23] = Toxicity in Balb/c mouse xenografted with human A2780 cells assessed as effect on body weight at 25 to 50 mg/kg administered every two days; assay type: organism-based; details: in vivo, dose 25-50 mg/kg; outline: as §3
[24] = tested on: Jurkat; experiment: Induction of DNA damage in human Jurkat cells assessed as increase in tail moment at 100 to 400 nM incubated for 48 hrs by comet assay; assay type: functional, cell-based; details: dose 100-400 nM
Outline: (§4)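 Jurkat cells were exposed to graded concentrations, MMC 200 nM positive control or DMSO for 48 h at 37 °C, with work done in darkness. Cells were embedded in LM agarose on comet slides and lysed for 2 h at 4 °C. Slides were unwound in 1 mM EDTA/200 mM NaOH for 30 min, electrophoresed at 25 V for 15 min, stained with ethidium bromide and imaged by fluorescence microscopy. Tail moment was scored.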

[25] = tested on: Jurkat; experiment: Induction of DNA damage in human Jurkat cells at 100 to 400 nM incubated for 48 hrs by EB staining based analysis; assay type: functional, cell-based; details: dose 100-400 nM; outline: as §4

With `COc1ccc(C2N=C2c2cc(OC)c(OC)c(OC)c2)cc1F` (stereo not given) as the compound, how does the IC50 [1] read?
Its IC50 is 160 nM.

What about the IC50 [2] of the same compound?
The IC50 was 870 nM.

What about the IC50 [3] of the same compound?
Its IC50 is 1190 nM.

What about the IC50 [4] of the same compound?
Its IC50 is 3300 nM.

And the inhibition [5]?
Its inhibition is “Active”.

And the Activity [6]?
The Activity was “Dose-dependent effect”.

And the Activity [7]?
Its Activity is 2.86%.

What about the Activity [8] of the same compound?
Its Activity is 0.28%.

And the Activity [9]?
Its Activity is 5.72%.

What about the viability at 4 µM [10] of the same compound?
Its viability at 4 µM is 63.5%.

What about the Activity [11] of the same compound?
Its Activity is 7.52%.

What about the Activity [12] of the same compound?
Its Activity is 0.56%.

What about the viability at 8 µM [13] of the same compound?
The viability at 8 µM was 39.6%.

What about the Activity [14] of the same compound?
The Activity was 50.47%.

And the Activity [15]?
The Activity was 7.79%.

And the Activity [16]?
The Activity was 2.14%.

And the Activity [17]?
Its Activity is “Dose-dependent effect”.

And the Activity [18]?
Its Activity is “Active”.

What about the Activity [19] of the same compound?
The Activity was “Active”.

And the inhibition [20]?
Its inhibition is “Dose-dependent effect”.

What about the TGI [21] of the same compound?
Its TGI is “Dose-dependent effect”.

What about the Activity [22] of the same compound?
Its Activity is “Active”.

What about the Activity [23] of the same compound?
The Activity was “Non-Toxic”.

And the Activity [24]?
Its Activity is “Active”.

What about the Activity [25] of the same compound?
The Activity was “Active”.
